Test results reported in ChEMBL document CHEMBL5674868, “Cancer Cells Hijack PRC2 to Modify Multiple Cytokine Pathways” (PLoS One, 2015).
Calls of active or inactive are those of the source. The rule behind the calls is not given here.

Assays:
Type in all cases: cell-based
[1] = target: Histone-lysine N-methyltransferase EZH2 (Homo sapiens) (UniProt Q15910); assay: Inhibition of EZH2 in human MCF7 cells assessed as effect on HPRT mRNA level after 6 hrs by RT-PCR analysis
Method in brief: (§1)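 Cells were treated for two four-day cycles with 2 μM GSK343 or UNC1999, then left untreated or stimulated with human IFNγ for 6 h. mRNA was measured by reverse transcription quantitative PCR and normalized to β-actin. Three biological replicates were run per treatment group.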

[2] = target: Histone-lysine N-methyltransferase EZH2 (Homo sapiens) (UniProt Q15910); assay: Inhibition of EZH2 in human MCF7 cells assessed as effect on HPRT mRNA level after 6 hrs by RT-PCR analysis in presence of IFN-gamma; method in brief: as §1
[3] = target: Histone-lysine N-methyltransferase EZH2 (Homo sapiens) (UniProt Q15910); assay: Inhibition of EZH2 in human MCF7 cells assessed as effect on PITX2 mRNA level after 6 hrs by RT-PCR analysis
Method in brief: (§2)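 Cells pretreated for two 4-day cycles with 2 µM GSK343 or UNC1999, then left unstimulated or given human IFNγ for 6 h. RNA reverse-transcribed and measured by quantitative PCR, normalized to β-actin. Three biological replicates per treatment group.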

[4] = target: Histone-lysine N-methyltransferase EZH2 (Homo sapiens) (UniProt Q15910); assay: Inhibition of EZH2 in human A549 cells assessed as effect on PITX2 mRNA level after 6 hrs by RT-PCR analysis; method in brief: as §1
[5] = target: Histone-lysine N-methyltransferase EZH2 (Homo sapiens) (UniProt Q15910); assay: Inhibition of EZH2 in human A549 cells assessed as effect on IRF1 mRNA level after 6 hrs by RT-PCR analysis; method in brief: as §1
[6] = target: Histone-lysine N-methyltransferase EZH2 (Homo sapiens) (UniProt Q15910); assay: Inhibition of EZH2 in human HeLa cells assessed as effect on PITX2 mRNA level after 6 hrs by RT-PCR analysis; method in brief: as §1
[7] = target: Histone-lysine N-methyltransferase EZH2 (Homo sapiens) (UniProt Q15910); assay: Inhibition of EZH2 in human ASPC1 cells assessed as effect on IRF1 mRNA level after 6 hrs by RT-PCR analysis; method in brief: as §1
[8] = target: Histone-lysine N-methyltransferase EZH2 (Homo sapiens) (UniProt Q15910); assay: Inhibition of EZH2 in human HeLa cells assessed as effect on HPRT mRNA level after 6 hrs by RT-PCR analysis; method in brief: as §1
[9] = target: Histone-lysine N-methyltransferase EZH2 (Homo sapiens) (UniProt Q15910); assay: Inhibition of EZH2 in human MCF7 cells assessed as effect on IRF1 mRNA level after 6 hrs by RT-PCR analysis in presence of IFN-gamma; method in brief: as §2
[10] = target: Histone-lysine N-methyltransferase EZH2 (Homo sapiens) (UniProt Q15910); assay: Inhibition of EZH2 in human A549 cells assessed as effect on HPRT mRNA level after 6 hrs by RT-PCR analysis in presence of IFN-gamma; method in brief: as §1
[11] = target: Histone-lysine N-methyltransferase EZH2 (Homo sapiens) (UniProt Q15910); assay: Inhibition of EZH2 in human MCF7 cells assessed as effect on PITX2 mRNA level after 6 hrs by RT-PCR analysis in presence of IFN-gamma; method in brief: as §2
[12] = target: Histone-lysine N-methyltransferase EZH2 (Homo sapiens) (UniProt Q15910); assay: Inhibition of EZH2 in human MCF7 cells assessed as effect on IRF1 mRNA level after 6 hrs by RT-PCR analysis; method in brief: as §1
[13] = target: Histone-lysine N-methyltransferase EZH2 (Homo sapiens) (UniProt Q15910); assay: Inhibition of EZH2 in human A549 cells assessed as decrease in H3K27me3 levels at 2 uM after 6 hrs by Western blot analysis
[14] = target: Histone-lysine N-methyltransferase EZH2 (Homo sapiens) (UniProt Q15910); assay: Inhibition of EZH2 in human HeLa cells assessed as decrease in H3K27me3 levels at 2 uM after 6 hrs by Western blot analysis
[15] = target: Histone-lysine N-methyltransferase EZH2 (Homo sapiens) (UniProt Q15910); assay: Inhibition of EZH2 in human HeLa cells assessed as effect on PITX2 mRNA level after 6 hrs by RT-PCR analysis in presence of IFN-gamma; method in brief: as §1
[16] = target: Histone-lysine N-methyltransferase EZH2 (Homo sapiens) (UniProt Q15910); assay: Inhibition of EZH2 in human ASPC1 cells assessed as effect on PITX2 mRNA level after 6 hrs by RT-PCR analysis; method in brief: as §1
[17] = target: Histone-lysine N-methyltransferase EZH2 (Homo sapiens) (UniProt Q15910); assay: Inhibition of EZH2 in human MCF7 cells assessed as decrease in H3K27me3 levels at 2 uM after 6 hrs by Western blot analysis
[18] = target: Histone-lysine N-methyltransferase EZH2 (Homo sapiens) (UniProt Q15910); assay: Inhibition of EZH2 in human ASPC1 cells assessed as effect on IRF1 mRNA level after 6 hrs by RT-PCR analysis in presence of IFN-gamma; method in brief: as §1
[19] = target: Histone-lysine N-methyltransferase EZH2 (Homo sapiens) (UniProt Q15910); assay: Inhibition of EZH2 in human AsPC1 cells assessed as decrease in H3K27me3 levels at 2 uM after 6 hrs by Western blot analysis
[20] = target: Histone-lysine N-methyltransferase EZH2 (Homo sapiens) (UniProt Q15910); assay: Inhibition of EZH2 in human A549 cells assessed as effect on PITX2 mRNA level after 6 hrs by RT-PCR analysis in presence of IFN-gamma; method in brief: as §1
[21] = target: Histone-lysine N-methyltransferase EZH2 (Homo sapiens) (UniProt Q15910); assay: Inhibition of EZH2 in human ASPC1 cells assessed as effect on PITX2 mRNA level after 6 hrs by RT-PCR analysis in presence of IFN-gamma; method in brief: as §1
[22] = target: Histone-lysine N-methyltransferase EZH2 (Homo sapiens) (UniProt Q15910); assay: Inhibition of EZH2 in human HeLa cells assessed as effect on IRF1 mRNA level after 6 hrs by RT-PCR analysis in presence of IFN-gamma; method in brief: as §1
[23] = target: Histone-lysine N-methyltransferase EZH2 (Homo sapiens) (UniProt Q15910); assay: Inhibition of EZH2 in human HeLa cells assessed as effect on IRF1 mRNA level after 6 hrs by RT-PCR analysis; method in brief: as §1
[24] = target: Histone-lysine N-methyltransferase EZH2 (Homo sapiens) (UniProt Q15910); assay: Inhibition of EZH2 in human ASPC1 cells assessed as effect on HPRT mRNA level after 6 hrs by RT-PCR analysis in presence of IFN-gamma; method in brief: as §1
[25] = target: Histone-lysine N-methyltransferase EZH2 (Homo sapiens) (UniProt Q15910); assay: Inhibition of EZH2 in human ASPC1 cells assessed as effect on HPRT mRNA level after 6 hrs by RT-PCR analysis; method in brief: as §1
[26] = target: Histone-lysine N-methyltransferase EZH2 (Homo sapiens) (UniProt Q15910); assay: Inhibition of EZH2 in human HeLa cells assessed as effect on HPRT mRNA level after 6 hrs by RT-PCR analysis in presence of IFN-gamma; method in brief: as §1
[27] = target: Histone-lysine N-methyltransferase EZH2 (Homo sapiens) (UniProt Q15910); assay: Inhibition of EZH2 in human A549 cells assessed as effect on HPRT mRNA level after 6 hrs by RT-PCR analysis; method in brief: as §1
[28] = target: Histone-lysine N-methyltransferase EZH2 (Homo sapiens) (UniProt Q15910); assay: Inhibition of EZH2 in human A549 cells assessed as effect on IRF1 mRNA level after 6 hrs by RT-PCR analysis in presence of IFN-gamma; method in brief: as §1

Sequence of Histone-lysine N-methyltransferase EZH2 (Homo sapiens) (Q15910 whole entry, looked up): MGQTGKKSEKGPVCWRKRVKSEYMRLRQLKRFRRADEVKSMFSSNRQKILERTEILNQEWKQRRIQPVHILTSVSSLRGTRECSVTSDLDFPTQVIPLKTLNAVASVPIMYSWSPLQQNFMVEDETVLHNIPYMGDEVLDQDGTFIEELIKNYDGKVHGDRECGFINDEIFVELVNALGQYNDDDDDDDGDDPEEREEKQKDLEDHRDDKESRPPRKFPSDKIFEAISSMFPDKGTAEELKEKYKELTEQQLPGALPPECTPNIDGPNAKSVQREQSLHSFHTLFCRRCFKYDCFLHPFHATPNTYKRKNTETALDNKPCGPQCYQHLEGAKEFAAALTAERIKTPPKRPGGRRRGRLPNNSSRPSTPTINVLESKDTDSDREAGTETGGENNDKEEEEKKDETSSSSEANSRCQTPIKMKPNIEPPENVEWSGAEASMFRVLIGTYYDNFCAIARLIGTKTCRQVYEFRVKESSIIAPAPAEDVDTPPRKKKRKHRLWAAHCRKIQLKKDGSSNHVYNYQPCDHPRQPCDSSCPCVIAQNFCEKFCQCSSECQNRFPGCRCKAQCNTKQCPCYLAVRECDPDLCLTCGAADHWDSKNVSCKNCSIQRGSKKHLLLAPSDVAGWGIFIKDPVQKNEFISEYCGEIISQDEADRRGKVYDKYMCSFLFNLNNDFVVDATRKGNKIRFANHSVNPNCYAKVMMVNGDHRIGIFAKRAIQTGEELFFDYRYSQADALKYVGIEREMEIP

inhibition [1]: inactive
inhibition [2]: inactive
inhibition [3]: inactive
inhibition [4]: inactive
inhibition [5]: inactive
inhibition [6]: inactive
inhibition [7]: inactive
inhibition [8]: inactive
inhibition [9]: inactive
inhibition [10]: inactive
inhibition [11]: inactive
inhibition [12]: inactive
inhibition [13]: Active
inhibition [14]: Active
inhibition [15]: inactive
inhibition [16]: inactive
inhibition [17]: Active
inhibition [18]: inactive
inhibition [19]: Active
inhibition [20]: inactive
inhibition [21]: inactive
inhibition [22]: inactive
inhibition [23]: inactive
inhibition [24]: inactive
inhibition [25]: inactive
inhibition [26]: inactive
inhibition [27]: inactive
inhibition [28]: inactive
SMILES: CCCc1cc(C)[nH]c(=O)c1CNC(=O)c1cc(-c2ccnc(N3CCN(C)CC3)c2)cc2c1cnn2C(C)C
